Sampled rows, rich in hits. Any-hit rate of the full collection: about 2.1%.
APJ antagonist: blocks the human apelin receptor APJ; P35414; CHO-K1 APJ beta-arrestin complementation, luminescence; inhibition, % at 20 µM; 330,000 tested, 0.32% active; AID 2521;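 active means inhibition above about 40% at 20 µM, limit read from the data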;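 further: cells challenged with 10 nM apelin-13 agonist together with compound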
m5-HT2A agonist: activates the mouse 5-HT2A serotonin receptor. P35363. CHO-K1 mHTR2A beta-arrestin complementation, luminescence; percent of 30 µM serotonin response. activation, % at 7.6 µM. 360,000 tested, 0.66% active. AID 624169;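 active means activation above a run cutoff, the mean activation of all tested compounds plus 3 SD, cut at about 14% in these data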
Target sequence (P35363 whole entry, looked up): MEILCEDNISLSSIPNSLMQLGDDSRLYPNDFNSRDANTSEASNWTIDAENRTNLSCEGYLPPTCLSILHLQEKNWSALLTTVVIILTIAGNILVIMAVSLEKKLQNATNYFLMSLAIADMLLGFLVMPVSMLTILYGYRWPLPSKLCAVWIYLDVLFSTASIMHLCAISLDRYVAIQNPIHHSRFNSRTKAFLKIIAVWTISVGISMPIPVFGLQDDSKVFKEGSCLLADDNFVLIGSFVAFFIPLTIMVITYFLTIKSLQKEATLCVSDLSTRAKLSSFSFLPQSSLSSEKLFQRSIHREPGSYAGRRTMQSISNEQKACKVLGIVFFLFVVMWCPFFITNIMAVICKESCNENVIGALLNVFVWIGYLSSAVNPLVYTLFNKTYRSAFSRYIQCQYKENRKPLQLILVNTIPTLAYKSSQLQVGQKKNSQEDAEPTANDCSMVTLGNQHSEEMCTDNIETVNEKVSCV
CXCR6 block: blocks human CXCR6 beta-arrestin recruitment; O00574; CHO-K1 PathHunter CXCR6 beta-arrestin, luminescence; inhibition, % at 20 µM; 360,000 tested, 0.36% active; in the data active means inhibition above about 34%, passing the limit was not always enough;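 further: antagonist mode with CXCL16 agonist at 10 nM final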
APJ ag: agonists of human APJ apelin receptor; P35414; CHO-K1 APJ PathHunter beta-arrestin, luminescence; 0% DMSO wells, 100% apelin; activation, % at 20 µM; 330,000 tested, 0.11% active; AID 2520;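 active means activation more than six SD over the plate average, tested at 20 µM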
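assay system = CHO-K1 APJ beta-arrestin complementation cell line | input = cell density 1000 per well | dosing = compound 20 µM once, DMSO 1% | timing = compound 90 min 25 °C, reagent 1 h | measured by = luminescence from split beta-galactosidase complementation, Galacton Star/Emerald II substrate | read-out basis = APJ agonist activity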
EBI2 antag: antagonists of human EBI2 receptor; P32249; EBI2 beta-arrestin recruitment, luminescence, 7a,25-OHC stimulated; inhibition, % at 5 µM; 360,000 tested, 0.81% active; AID 651636; in the data active means inhibition above about 38%;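 further: enzyme fragment complementation signal reports receptor beta-arrestin coupling in cells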
CCR6 antag: antagonists of human CCR6 receptor. P51684. CHO-K1 CCR6 PathHunter beta-arrestin, luminescence, CCL20-stimulated. inhibition, % at 20 µM. 340,000 tested, 0.49% active. AID 493098;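 active means compounds whose inhibition of the agonist-driven luminescence signal at 20 µM reaches about 50%, limit read from the data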;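 further: cells stimulated with CCL20 at 14 nM final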
CXCR6 confirm: confirmation of human CXCR6 receptor antagonists; shares compounds with CXCR6 block; CHO-K1 CXCR6 PathHunter beta-arrestin, luminescence; inhibition, % at 20 µM; 700 tested, 65% active;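 active means mean inhibition over four retests above 40%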;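 further: receptor stimulated with 10 nM CXCL16 agonist; beta-galactosidase fragment complementation upon beta-arrestin recruitment to receptor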
Each line names hits and unclear results; the compound was inactive in the other large screens (follow-up assays come after a bar, where shown).

Cc1cc(OC(=O)Cc2cccc3ccccc23)c([N+](=O)[O-])c(=O)[nH]1	CXCR6 block 39 | CXCR6 confirm inactive
c1ccc(CNc2c3ccccc3nc3ccccc23)cc1	none
COc1cc(CCC(=O)N2CCN(S(=O)(=O)c3ccc(C)c(C)c3)CC2)cc(OC)c1OC	none
Cc1cccc(NC(=O)CSc2nc(NS(=O)(=O)c3ccccc3)cc(=O)[nH]2)c1	none
CC(=NO)C1CCC2C3CCC4=CC(=NO)CCC4(C)C3C(O)CC12C (stereo unspecified)	CXCR6 block 44, CCR6 antag 57 (no result: APJ antagonist, APJ ag) | CXCR6 confirm 57
O=C(NNC(=O)c1cc(-c2ccccc2)nn1-c1ccccc1)c1ccccc1	CXCR6 block 46 (no result: CCR6 antag) | CXCR6 confirm 41
COc1ccc(CCNC(=O)c2ccc(N(C)S(=O)(=O)c3ccc(C)cc3)cc2)cc1	none
C/C(=N/NC(=O)CNc1ccc(C)cc1)c1ccc(Cl)cc1	none
Cc1ccc(/C=C/C(=O)N2CC(C)CC(C)C2)o1 (stereo unspecified)	CXCR6 block 76 | CXCR6 confirm inactive
CCOC(=O)c1cc([N+](=O)[O-])c([N+](=O)[O-])cc1NC(C)=O	CXCR6 block 67 (no result: APJ antagonist, APJ ag, CCR6 antag) | CXCR6 confirm 64
Cc1ccc2c(Cl)c(C(=O)Nc3ccc4c(c3)OCO4)sc2c1	none
COc1cc(C(=O)NCC(c2ccco2)N2CCc3ccccc3C2)cc(OC)c1OC (stereo unspecified)	CXCR6 block 44 | CXCR6 confirm 54
CC(C)(C)OC(=O)NCCCCCNC(=O)c1nc[nH]c1C(=O)NCC(=O)OCc1ccccc1	none
C(=N\Nc1nc(N2CCCCC2)nc(N2CCCCC2)n1)/c1c[nH]c2ccccc12	none
CSc1ccc(C(=S)N2CCN(C)CC2)cc1	none
COc1ccc(OC)c2sc(N(CCN(C)C)C(=O)/C=C/c3cccs3)nc12	none
C=CCN(C(=O)CSC1=NC(=O)CN1C(C)=O)c1nc(C)c(-c2ccccc2)s1	CXCR6 block 40 | CXCR6 confirm inactive
C=CC[N+](C)(C)CCN1C(=O)C2C(c3ccccc3)C=CC(c3ccccc3)C2C1=O (stereo unspecified)	none
CN1CCN(C(=O)/C=C/c2ccc3c(c2)OCO3)CC1	none
CCc1nc2c(OCCC3CCCCC3)cccn2c1N(C)C(=O)c1cccs1	CXCR6 block 47 (no result: APJ antagonist, APJ ag, CCR6 antag) | CXCR6 confirm inactive
O=C1CN(C(=O)CSc2nc3cc(Cl)ccc3c(=O)n2Cc2ccccc2)c2ccccc2N1	CXCR6 block 43, CCR6 antag 56 | CXCR6 confirm 47
CCCCOc1ccc(C(=O)NNC(=S)NC(=O)CC)cc1	CXCR6 block 57, CCR6 antag 68 (no result: APJ antagonist, APJ ag) | CXCR6 confirm 67
CCC(=O)OC1(C)C(=O)C=C2C=C(c3ccc(C#N)cc3)OC=C2C1=O (stereo unspecified)	none
Cc1sc(Cc2nc(O)cs2)nc1-c1ccccc1	APJ antagonist 45, CXCR6 block 52 | CXCR6 confirm inactive
CCOc1ccccc1NC(=O)c1nc(S(=O)(=O)Cc2ccccc2)ncc1Cl	CXCR6 block 56, EBI2 antag 46, CCR6 antag 51 | CXCR6 confirm 53
COc1ccc(S(=O)(=O)N2CCCCCC2)cc1C(=O)NCc1cccs1	none
O=S(=O)(c1ccc(NC(=S)NC2CCCC2)cc1)N1CCCC1	none
c1ccc(-c2nc(NCc3ccco3)c3ccccc3n2)nc1	CXCR6 block 43, CCR6 antag 53 | CXCR6 confirm inactive
COc1cccc(-c2csc(N3CCN(C(=O)Nc4ccccc4OC)CC3)n2)c1	CXCR6 block 68 | CXCR6 confirm inactive
CCn1nc(NC(C)=O)c2cc3ccc(C)cc3nc21	CXCR6 block 44 | CXCR6 confirm inactive
CC(C)CC(=O)NC(=S)N(Cc1ccccc1)Cc1ccccc1	none
COC(=O)c1ccc(C(=O)OC)c(-n2c(=O)c3ccccc3c3ccccc3c2=O)c1	CXCR6 block 40, CCR6 antag 57 | CXCR6 confirm inactive
CCCN1C2CCCC1CC(NC(=S)Nc1cc(C)ccc1C)C2 (stereo unspecified)	none
COC(=O)c1ccc(NC(=O)c2nc(S(=O)(=O)Cc3cccc(C)c3)ncc2Cl)cc1	CXCR6 block 66, EBI2 antag 47, CCR6 antag 67 | CXCR6 confirm 61
CCCn1c(Nc2nc3ccccc3n2C)nc2ccccc21	CXCR6 block 70, CCR6 antag 84 | CXCR6 confirm inactive
COc1ccc(-n2c(=O)[nH]cc(C(=O)Nc3ccc4c(c3)OCCO4)c2=O)cc1OC	none
O=[N+]([O-])c1c(NCCCO)cc(Sc2ccc(Cl)cc2)c2nonc12	CXCR6 block 77, CCR6 antag 98 (no result: APJ antagonist, APJ ag) | CXCR6 confirm 96
CC(=O)N1CCN(C(c2ccccc2)c2ccccc2)CC1	none
COc1cc(/C=C/c2ccc3c(Br)cc(Br)c(O)c3n2)ccc1O	CXCR6 block 42, CCR6 antag 68 (no result: APJ antagonist, APJ ag) | CXCR6 confirm 51
S=C(Nc1ccccc1)c1ccccn1	CXCR6 block 56 (no result: CCR6 antag) | CXCR6 confirm 79
O=C(c1ccccc1)c1ccccc1N1C(=O)C=CC1=O	CXCR6 block 74 (no result: CCR6 antag) | CXCR6 confirm inactive
CC(Oc1ccc(Br)cc1)C(=O)Nc1nc(-c2ccccn2)cs1 (stereo unspecified)	CXCR6 block 93, CCR6 antag 84 | CXCR6 confirm 86
CC(C)[C@H](NC(=O)OC(C)(C)C)c1nnc(S(=O)(=O)Cc2c(F)cccc2Cl)o1	CXCR6 block 63, CCR6 antag 63 | CXCR6 confirm 61
COCCn1cnnc1SCC(=O)Nc1cccc(S(=O)(=O)N(C)c2ccccc2)c1	none
COc1ccccc1CNC(=O)COC(=O)CSc1ccc(F)cc1	none
Cc1cccc(N=Cc2cc(Br)cc(Cl)c2O)c1	CXCR6 block 54 | CXCR6 confirm inactive
COCCNC(=S)Nc1ccccc1[N+](=O)[O-]	none
Cc1ccc2cccc(OC(=O)/C=C\c3ccccc3)c2n1	CXCR6 block 43 | CXCR6 confirm inactive
C=C1C(=O)[C@]23C[C@H]1CCC2[C@@]1(C)C(C[C@@H]3O)[C@](C)(C(=O)OC)CC[C@@H]1O (stereo partly specified)	CXCR6 block 55 (no result: APJ antagonist, APJ ag, CCR6 antag) | CXCR6 confirm 70
NC(N)=NC(N)=Nc1ccccc1	none
CCC[n+]1c(C)sc2c3c(ccc21)CCCC3	CXCR6 block 42 | CXCR6 confirm inactive
O=C1OCCN1C(=O)[C@H]1[C@H](c2ccc(Cl)cc2)C(c2ccc(F)cc2)=NN1c1ccc(Br)cc1	CXCR6 block 38 (no result: APJ antagonist, APJ ag) | CXCR6 confirm inactive
CN(C)S(=O)(=O)c1ccc(NC(=O)CN2CCN(c3ccccn3)CC2)cc1	none
C/C(=N\NC(=O)CSc1nnc(C)s1)c1ccc(O)cc1	none
O=C1c2ccccc2C(=O)N1c1cccc(-c2nc3ccccc3o2)c1	none
Cc1ccc(-c2cc(C(=O)NCCCn3ccnc3)c3ccccc3n2)s1	CXCR6 block 72 | CXCR6 confirm inactive
